According to ChEMBL document CHEMBL1140080, “Adamantyl-substituted retinoid-derived molecules that interact with the orphan nuclear receptor small heterodimer partner: effects of replacing the 1-adamantyl or hydroxyl group on inhibition of cancer cell growth, induction of cancer cell apoptosis, and inhibition of SRC homology 2 …” (J Med Chem, 2008):

Experiments:
[1] = Antiproliferative activity against human H292 cells at 10 uM after 72 hrs by MTT assay; assay type: functional; conditions: NCI-H292, 72 h
How it was run: (§1)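 Cells attached for 24 h, then exposed 72 h to analogue in Me2SO or Me2SO alone (final Me2SO 0.1%), with media and compound renewed after 48 h. Viable cells were measured by MTS tetrazolium reduction in three replicates. Top concentration tested per compound was 2.5, 5, 10, 20 or 100 μM.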

[2] = target: T1, Nuclear receptor subfamily 0 group B member 2 (Homo sapiens) (UniProt Q15466); assay: Displacement of [5,5'-3H2]AHPN from human recombinant GST-SHP at 50 uM by liquid scintillation counting relative to 3-Cl-AHPC
T1 sequence (whole entry): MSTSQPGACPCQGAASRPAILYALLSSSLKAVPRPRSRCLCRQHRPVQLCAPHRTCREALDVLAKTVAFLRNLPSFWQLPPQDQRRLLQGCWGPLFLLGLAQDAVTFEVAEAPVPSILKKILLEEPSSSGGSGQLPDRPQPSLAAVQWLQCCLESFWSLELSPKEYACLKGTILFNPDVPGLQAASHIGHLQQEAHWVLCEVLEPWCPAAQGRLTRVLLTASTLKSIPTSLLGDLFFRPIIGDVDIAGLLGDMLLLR
How it was run: (§2)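 Recombinant GST–human SHP was bound to glutathione–Sepharose beads and incubated 2 h with 5 nM [5,5′-3H2]AHPN with or without competitor (1.0, 5.0 or 50 μM). Beads were washed twice and counted. Displacement was expressed relative to 50 μM 3-Cl-AHPC set as 100%.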

[3] = target: T2, Tyrosine-protein phosphatase non-receptor type 11 (Homo sapiens, UniProt Q06124); assay: Inhibition of SHP2 overexpressed in human KG1 cells; assay type: cell-based, KG-1
T2 sequence (Q06124 whole entry): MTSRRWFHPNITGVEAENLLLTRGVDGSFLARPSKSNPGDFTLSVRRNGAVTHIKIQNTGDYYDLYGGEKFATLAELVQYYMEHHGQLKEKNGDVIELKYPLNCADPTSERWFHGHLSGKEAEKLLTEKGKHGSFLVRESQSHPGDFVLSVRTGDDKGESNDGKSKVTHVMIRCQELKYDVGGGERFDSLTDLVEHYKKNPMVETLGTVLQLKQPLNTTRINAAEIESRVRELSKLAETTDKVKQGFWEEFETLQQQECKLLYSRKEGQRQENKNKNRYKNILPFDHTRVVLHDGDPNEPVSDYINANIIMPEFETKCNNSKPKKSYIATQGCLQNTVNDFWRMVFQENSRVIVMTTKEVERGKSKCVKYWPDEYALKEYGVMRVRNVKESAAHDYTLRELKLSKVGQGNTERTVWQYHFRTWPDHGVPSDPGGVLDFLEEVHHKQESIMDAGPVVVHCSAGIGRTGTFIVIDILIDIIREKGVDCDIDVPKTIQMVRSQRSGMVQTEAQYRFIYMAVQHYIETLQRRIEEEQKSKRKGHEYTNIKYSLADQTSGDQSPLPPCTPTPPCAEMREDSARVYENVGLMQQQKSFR
How it was run: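 Shp-2 PTP activity was measured as hydrolysis of the fluorogenic substrate 6,8-difluoro-4-methylumbelliferyl phosphate in the presence of analogue in Me2SO or Me2SO alone (final concentration 5%).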

KG-1 [4] = assay: Induction of apoptosis in human KG1 cells at 1.0 uM […] by acridine orange staining; assay type: functional
KG-1 [5] = assay: Induction of apoptosis in human KG1 cells at 5.0 uM […] by acridine orange staining; assay type: functional
KG-1 [6] = assay: Induction of apoptosis in human KG1 cells after 48 hrs by acridine orange staining; assay type: functional, cell-based; conditions: KG-1, 48 h
[7] = Antiproliferative activity against human KG1 AML cells after 48 hrs by MTT assay; assay type: functional, cell-based; conditions: in the assay text read “by hemocytometer cell counting” for “by MTT assay”
How it was run: (§3)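 KG-1 cells in 5% FBS medium attached overnight, then treated 48 h with analogue in Me2SO or Me2SO alone (final 0.1%). Cells were harvested and counted by hemocytometer in triplicate wells. Highest concentration evaluated was 5 μM.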

DU-145 [8] = assay: Antiproliferative activity against human DU145 cells after 72 hrs by MTT assay; assay type: functional, cell-based; conditions: DU-145, 72 h; how it was run: as §1
MDA-MB-231 [9] = assay: Antiproliferative activity against human MDA-MB-231 cells after 72 hrs by MTT assay; assay type: functional, cell-based; conditions: MDA-MB-231, 72 h; how it was run: as §1
[10] = Antiproliferative activity against human H292 cells after 72 hrs by MTT assay; assay type: functional, cell-based; conditions: NCI-H292, 72 h; how it was run: as §1
[11] = Antiproliferative activity against human KG1 AML cells at 5 uM after 48 hrs by MTT assay; assay type: functional; conditions: in the assay text read “by hemocytometer cell counting” for “by MTT assay”; how it was run: as §3
DU-145 [12] = assay: Antiproliferative activity against human DU145 cells at 10 uM after 72 hrs by MTT assay; assay type: functional; conditions: DU-145, 72 h; how it was run: as §1
MDA-MB-231 [13] = assay: Antiproliferative activity against human MDA-MB-231 cells at 10 uM after 72 hrs by MTT assay; assay type: functional; conditions: MDA-MB-231, 72 h; how it was run: as §1
DU-145 [14] = assay: Antiproliferative activity against human DU145 cells at 5 uM after 72 hrs by MTT assay; assay type: functional; conditions: DU-145, 72 h; how it was run: as §1
MDA-MB-231 [15] = assay: Antiproliferative activity against human MDA-MB-231 cells at 5 uM after 72 hrs by MTT assay; assay type: functional; conditions: MDA-MB-231, 72 h; how it was run: as §1
[16] = Antiproliferative activity against human H292 cells at 5 uM after 72 hrs by MTT assay; assay type: functional; conditions: NCI-H292, 72 h; how it was run: as §1
[17] = Antiproliferative activity against human H292 cells at 100 uM after 72 hrs by MTT assay; assay type: functional; conditions: NCI-H292, 72 h; how it was run: as §1
[18] = target: T3, Nuclear receptor subfamily 0 group B member 2 (Homo sapiens, UniProt Q15466); assay: Displacement of [5,5'-3H2]AHPN from human recombinant GST-SHP by liquid scintillation counting relative to 3-Cl-AHPC; how it was run: as §2
T3 sequence (Q15466 whole entry): T1 sequence (whole entry)

DU-145 [19] = assay: Antiproliferative activity against human DU145 cells at 100 uM after 72 hrs by MTT assay; assay type: functional; conditions: DU-145, 72 h; how it was run: as §1
MDA-MB-231 [20] = assay: Antiproliferative activity against human MDA-MB-231 cells at 100 uM after 72 hrs by MTT assay; assay type: functional; conditions: MDA-MB-231, 72 h; how it was run: as §1
KG-1 [21] = assay: Induction of apoptosis in human KG1 cells at 25 uM […] by acridine orange staining; assay type: functional

| Activity [2] | IC50 [3] | IC50 (DU-145 [8]) | IC50 (MDA-MB-231 [9]) | SMILES | inhibition at 10 µM [1] | Activity (KG-1 [4]) | Activity (KG-1 [5]) | IC50 [7] | IC50 [10] | Activity [11] | inhibition at 10 µM (DU-145 [12]) | inhibition at 10 µM (MDA-MB-231 [13]) | inhibition at 5 µM (DU-145 [14]) | inhibition at 5 µM (MDA-MB-231 [15]) | inhibition at 5 µM [16] | further results |
| --- | --- | --- | --- | --- | --- | --- | --- | --- | --- | --- | --- | --- | --- | --- | --- | --- |
| 85% | 3.91 µM | 7.9 µM | 9.8 µM | O=C(O)/C=C/c1ccc(-c2ccc(O)c(C34CC5CC(CC3C5)C4)c2)c(Cl)c1 | 69% | 2% | 16% | 0.92 µM | 6.8 µM | 94% | 59% | 51% |  |  |  | IC50 (KG-1 [6]): 230 µM |
| 61% | 1.83 µM | 1.3 µM | 4 µM | Nc1ccc(-c2ccc(/C=C/C(=O)O)cc2Cl)cc1C12CC3CC(CC(C3)C1)C2 |  | 10% |  | 5 µM | 6 µM | 50% |  |  | 79% | 61% | 45% | IC50 (KG-1 [6]): 9.3 µM |
| 90% | 2.11 µM | 16 µM | 67 µM | O=C(O)/C=C/c1ccc(-c2ccc(F)c(C34CC5CC(CC(C5)C3)C4)c2)c(Cl)c1 |  | 0% | 0% | > 5 µM | 6 µM | 0% |  |  |  |  |  | inhibition at 100 µM [17]: 95%; IC50 [18]: 1 µM; inhibition at 100 µM (DU-145 [19]): 84%; inhibition at 100 µM (MDA-MB-231 [20]): 83% |
|  | 19.9 µM | > 10 µM | > 10 µM | Cc1cccc(C)c1-c1cc(-c2ccc(/C=C/C(=O)O)cc2Cl)ccc1O | 0% | 0% | 0% | > 5 µM | > 10 µM | 0% | 4% | 0% |  |  |  |  |
| 47% | 4.55 µM | 5 µM | > 5 µM | CC(=O)Nc1ccc(-c2ccc(/C=C/C(=O)O)cc2Cl)cc1C12CC3CC(CC(C3)C1)C2 |  | 3% | 7% | > 5 µM | > 5 µM | 25% |  |  | 8% | -5% | 13% |  |
|  | 0.45 µM | > 10 µM | > 10 µM | CC(C)(C)C#Cc1cc(-c2ccc(/C=C/C(=O)O)cc2Cl)ccc1O | 14% | 0% | 0% | > 5 µM | > 10 µM | 22% | 13% | 4% |  |  |  |  |
|  | 6.4 µM | 8 µM | > 5 µM | CC1(c2cc(-c3ccc(/C=C/C(=O)O)cc3Cl)ccc2O)CCCCC1 |  | 0% | 0% | > 5 µM | 3.9 µM | 0% |  |  | 32% | 9% | 63% |  |
|  | 500 µM | > 100 µM | > 100 µM | O=C(O)/C=C/c1ccc(-c2ccc(F)cc2)c(Cl)c1 | 18% | 0% | 0% | > 5 µM | 47 µM | 7% | 15% | 0% |  |  |  | inhibition at 100 µM [17]: 60%; inhibition at 100 µM (DU-145 [19]): 23%; inhibition at 100 µM (MDA-MB-231 [20]): 9% |
| 90% | 5.37 µM | > 5 µM | > 5 µM | CCC(CC)(CC)c1cc(-c2ccc(/C=C/C(=O)O)cc2Cl)ccc1O |  | 3% | 4% | > 5 µM | > 5 µM | 0% |  |  | 2% | 2% | 5% | IC50 [18]: 8 µM; Activity (KG-1 [21]): 14% |
